According to paper PMC2806602 (The Journal of neuroscience : the official journal of the …, 2009):
Positions count from the first letter of the chain named.

Tests used:
GluRδ2^Lc R530K = target: T1, GluRδ2^Lc R530K (Rattus norvegicus, UniProt Q63226, A654T/R530K); test: Two-electrode voltage-clamp recordings in Xenopus oocytes, GluRδ2^Lc R530K; type: cell-based; details: 3 mM Ca^2+; baseline spontaneously active current; ± SEM
T1 sequence (Q63226 24-1007 R530K/A654T): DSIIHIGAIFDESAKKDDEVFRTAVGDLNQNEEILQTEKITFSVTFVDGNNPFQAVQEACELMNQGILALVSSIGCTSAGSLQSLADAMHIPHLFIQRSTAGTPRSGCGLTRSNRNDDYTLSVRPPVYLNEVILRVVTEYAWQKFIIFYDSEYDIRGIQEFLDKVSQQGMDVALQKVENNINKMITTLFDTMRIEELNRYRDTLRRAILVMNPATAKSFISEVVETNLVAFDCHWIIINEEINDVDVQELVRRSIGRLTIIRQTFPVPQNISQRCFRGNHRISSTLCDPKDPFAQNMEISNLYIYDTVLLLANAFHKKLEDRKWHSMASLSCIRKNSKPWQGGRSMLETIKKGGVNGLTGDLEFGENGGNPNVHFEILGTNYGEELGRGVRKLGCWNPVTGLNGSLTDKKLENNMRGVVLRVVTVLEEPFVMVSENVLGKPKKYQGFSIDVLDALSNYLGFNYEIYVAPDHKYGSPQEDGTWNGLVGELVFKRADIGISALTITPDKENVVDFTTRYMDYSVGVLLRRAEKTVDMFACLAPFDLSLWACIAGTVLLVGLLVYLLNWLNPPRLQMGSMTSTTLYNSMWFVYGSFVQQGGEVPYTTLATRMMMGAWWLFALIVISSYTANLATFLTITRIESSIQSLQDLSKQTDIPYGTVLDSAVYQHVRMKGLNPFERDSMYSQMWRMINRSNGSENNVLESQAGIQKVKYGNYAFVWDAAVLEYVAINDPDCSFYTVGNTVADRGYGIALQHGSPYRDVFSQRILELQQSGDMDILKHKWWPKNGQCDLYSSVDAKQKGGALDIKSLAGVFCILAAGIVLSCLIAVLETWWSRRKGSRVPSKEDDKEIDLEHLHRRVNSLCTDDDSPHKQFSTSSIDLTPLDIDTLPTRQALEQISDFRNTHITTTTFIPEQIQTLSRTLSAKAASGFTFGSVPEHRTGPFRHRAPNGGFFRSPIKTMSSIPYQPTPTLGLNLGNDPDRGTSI
Outline: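 Oocytes expressing the Lc mutant were kept in 25 μM NASP to prevent cytotoxicity. Two-electrode voltage clamp at −40 mV and 23°C, 24–72 h after cRNA injection. Bath: 90 mM NaCl, 3 mM KCl, 0.5 mM BaCl2, 10 mM HEPES, pH 7.6. Choline or NMDG chloride balanced Cl− and osmolarity. Values are fold increase over the Ca2+-free spontaneously active baseline on applying 3 mM Ca2+, given as mean ± SEM over oocytes.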

[1] = target: T2, GluRδ2^Wt P528C+L789C+C811S (Rattus norvegicus, UniProt Q63226, C811S/L789C/P528C); type: cell-based; details: data not shown
T2 sequence (Q63226 24-1007 P528C/L789C/C811S): T1 sequence (Q63226 24-1007 R530K/A654T) with P505C, K507R, T631A, L766C, C788S

Ca^2+ potentiation (relative to baseline) (GluRδ2^Lc R530K)	SMILES	response to D-serine [1]
3.3 ± 0.20 fold	[Ca+2] [Ca^2+, calcium]	
	N[C@H](CO)C(=O)O [D-serine]	Neither the C811S mutation nor the triple P528C+L789C+C811S mutation resulted in measurable responses
